# Measurements reported in ChEMBL document CHEMBL2424618, “Design, synthesis and ex vivo evaluation of colon-specific azo based prodrugs of anticancer agents” (Bioorg Med Chem Lett, 2013).
# pIC50: −log10 of the molar value.
# Assays:
# COLO 205 = assay: Cytotoxicity against human COLO205 cells after 48 hrs by MTT assay; format: functional, cell-based; details: COLO 205, 48 h
# Summary of the method: (§1)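 MTT colorimetric microculture assay in human colorectal cells, 5 × 10⁵ per well. After 48 h, cells incubated at 37 °C in 0.1% DMSO with compound. Sample removed, cells washed with PBS pH 7.4, MTT added. After 4 h, […] added and absorbance read at 595 nm. Triplicates; IC50 given as mean SD, p < 0.05 significant.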
# HT-29 = assay: Cytotoxicity against human HT-29 cells after 48 hrs by MTT assay; format: functional, cell-based; details: HT-29, 48 h; summary of the method: as §1
# [1] = Cytotoxicity against human COLO320DM cells after 48 hrs by MTT assay; format: functional, cell-based; details: COLO 320DM; summary of the method: as §1
# [2] = Chemical stability of the compound in phosphate buffer at pH 7.4; format: physicochemical
# Summary of the method: (§2)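 Prodrug held in acidic buffer (pH 1.2, 0.1 N HCl) or basic buffer (pH 7.4) at 37 °C. Aliquots withdrawn at time intervals and remaining prodrug read by UV spectrophotometry at compound-specific wavelengths (306/256, 274/284 or 280/260 nm for acid/pH 7.4). Release reported as % after 24 h; mean SD, n = 6.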
# [3] = Prodrug activation in rat small intestine content in presence of azoreductase; format: tissue-based
# Summary of the method: (§3)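 Cecal content, small-intestine content, SI mucosa or LI mucosa taken from Wistar rats and suspended in cold PBS pH 7.4 as 10% (w/v) slurry. Cecal content bubbled with nitrogen. Other tissues homogenized and centrifuged to 2% w/w. All stored at −20 °C. Prodrug incubated with each preparation, azo-bond cleavage followed by UV, and % drug release determined.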
# [4] = Prodrug activation in rat fecal material after 24 hrs; format: ADME, tissue-based, Feces
# Summary of the method: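 About 1 g fresh rat feces per tube with prodrug in phosphate buffer pH 7.4, diluted with 5 ml buffer to 50 µg/ml, incubated at 37 °C. Aliquots taken over time and read by double-beam UV spectrophotometry at compound-specific wavelengths. Cumulative % release at 24 h; mean SD, n = 6.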
# [5] = Prodrug activation in rat cecum content in presence of azoreductase; format: tissue-based, Caecum; summary of the method: as §3
# [6] = Prodrug activation in rat large intestine mucosa in presence of azoreductase; format: tissue-based; summary of the method: as §3
# [7] = Prodrug activation in rat small intestine mucosa in presence of azoreductase; format: tissue-based; summary of the method: as §3
# [8] = Chemical stability of the compound in 0.1 N HCl solution at pH 1.2; format: physicochemical; details: buffer; summary of the method: as §2
Stability [2],Drug metabolism [3],Drug metabolism [4],Drug metabolism [5],Drug metabolism [6],Drug metabolism [7],Stability [8],Structure (SMILES),pIC50 (COLO 205),pIC50 (HT-29),pIC50 [1]
,,,,,,,CN(Cc1cnc2nc(N)nc(N)c2n1)c1ccc(C(=O)N[C@@H](CCC(=O)O)C(=O)O)cc1 [METHOTREXATE],5.49,5.46,5.28
Stable,5%,64%,70%,5%,5%,Stable,COC(=O)CC[C@H](NC(=O)c1ccc(N(C)Cc2cnc3nc(/N=N/c4ccc(O)cc4)nc(/N=N/c4ccc(O)cc4)c3n2)cc1)C(=O)OC,5.38,5.41,5.24
,,,,,,,Nc1ccn([C@@H]2O[C@H](CO)[C@@H](O)C2(F)F)c(=O)n1 [GEMCITABINE],5.49,5.71,5.41
Stable,5%,71%,70%,5%,5%,Stable,O=c1nc(/N=N/c2ccc(O)cc2)ccn1[C@@H]1O[C@H](CO)[C@@H](O)C1(F)F,5.48,5.58,5.43
